DNMT1 block – blocks human DNA methyltransferase DNMT1 | P26358 | DNMT1 molecular beacon, Hinp1I cleavage, fluorescence | inhibition (reported as % activation of signal), % at 10 µM | 360,000 compounds, 0.83% hits | AID 588458; in the data active = inhibition above about 50%
SUMO1-SIM PPI – alters human SUMO1 binding to SIM partners | P63165 | AID 602429 | inhibition, % at 20 µM | 360,000 compounds, 0.33% hits | SUMO1 binding to a labelled peptide, TR-FRET, 1 h; in the data active = inhibition above about 37%
Target sequence (P63165 whole entry, looked up): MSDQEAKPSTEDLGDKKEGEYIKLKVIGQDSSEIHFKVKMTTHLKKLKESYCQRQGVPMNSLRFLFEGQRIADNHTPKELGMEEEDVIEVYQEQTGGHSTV
LMPTP block – blocks human LMPTP phosphatase. recombinant LMPTP-A, OMFP fluorogenic substrate, fluorescence intensity. 360,000 compounds, 0.22% hits. P24666. AID 651560. inhibition, % at 20 µM;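 active = compounds that cut the enzyme signal by at least half of the control window in the single-dose screen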
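Buffer or medium: Bis-Tris pH 6.0, DTT, detergent; Assay system: LMPTP-A enzyme; Quantity: 0.625 nM enzyme; Detection: endpoint fluorescence intensity; Times: 50 min dark incubation at room temperature; Controls: substrate-only low control, DMSO enzyme-plus-substrate high control; Doses: single 20 µM dose; Read-out: percent inhibition versus substrate-only and uninhibited controls; Reagent: 400 µM OMFP.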
Scp1 inh – Scp-1 (human) phosphatase inhibition | Recombinant Scp1, phosphopeptide, malachite green phosphate absorbance | inhibition, % at 20 µM | Q9GZU7 | AID 493091 | 340,000 compounds, 0.88% hits;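 active = inhibition above about 50% at 20 µM, limit read from the data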
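Test system – truncated SCP-1 phosphatase (76-261aa) · Reagent – Phosphorylated 17-residue peptide substrate · Incubation – 45 min room-temperature reaction, 5 min colour, 30 min stabiliser · Detection – colorimetric phosphate reagent with accelerator and stabiliser, absorbance at 630 nm · Measure – % inhibition at 20 µM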
GRK2 inh – inhibitors of human GRK2 displacing RNA aptamer; bead flow cytometry, FAM-aptamer displacement from GRK2; inhibition of aptamer binding, % at 10 µM; 330,000 compounds, 0.59% hits;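 active = inhibition of aptamer binding above 40%, roughly 3 SD of noise, on plates passing a quality check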;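 also: median bead fluorescence of bound FAM aptamer so fluorescent compounds give negative values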
Target sequence (P25098 whole entry, looked up): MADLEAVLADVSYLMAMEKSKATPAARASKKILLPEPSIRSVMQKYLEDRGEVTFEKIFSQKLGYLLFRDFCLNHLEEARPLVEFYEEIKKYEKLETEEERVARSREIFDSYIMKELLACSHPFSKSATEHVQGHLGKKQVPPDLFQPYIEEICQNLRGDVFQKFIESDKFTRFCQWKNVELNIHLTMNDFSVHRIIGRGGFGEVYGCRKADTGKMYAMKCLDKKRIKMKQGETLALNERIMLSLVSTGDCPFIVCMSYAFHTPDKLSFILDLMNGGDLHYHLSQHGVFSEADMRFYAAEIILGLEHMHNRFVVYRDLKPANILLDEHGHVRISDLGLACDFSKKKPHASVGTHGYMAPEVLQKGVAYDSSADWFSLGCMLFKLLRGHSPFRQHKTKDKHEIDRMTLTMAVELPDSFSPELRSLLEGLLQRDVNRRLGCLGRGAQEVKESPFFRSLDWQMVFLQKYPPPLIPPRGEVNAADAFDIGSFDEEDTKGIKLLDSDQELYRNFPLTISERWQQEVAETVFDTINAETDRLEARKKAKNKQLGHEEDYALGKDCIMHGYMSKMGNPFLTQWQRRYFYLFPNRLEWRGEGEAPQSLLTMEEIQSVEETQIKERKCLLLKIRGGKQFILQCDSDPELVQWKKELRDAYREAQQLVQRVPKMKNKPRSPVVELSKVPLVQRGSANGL
STEP block – inhibitors of human striatal-enriched phosphatase STEP. 360,000 compounds, 0.25% hits. inhibition, % at 20 µM. recombinant STEP, OMFP fluorogenic substrate, fluorescence. AID 588621;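 active = inhibition at 20 µM, scaled per plate between control wells, above about 37%, limit read from the data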
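Measure: Control-normalized % inhibition with plate pattern correction | Test system: STEP phosphatase, cell-free reaction | Medium: pH 6.0 Bis-Tris with DTT and Tween 20 | Technique: Fluorescence, 480/540 nm | Times: Reaction 20 min, ambient temperature | Doses: Single compound dose of 20 µM, 1% DMSO final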
Scp1 confirm – confirmation of human Scp-1 phosphatase inhibitors. inhibition, % at 20 µM. shares compounds with Scp1 inh. recombinant SCP-1 catalytic domain, phosphate release, malachite green absorbance. AID 540281. 2,500 compounds, 61% hits
Scp-1 MG ctr – interferes with malachite green readout, flagging false Scp-1 hits; 2,500 tested, under 10 active; apparent inhibition (interference), % at 20 µM; shares compounds with Scp1 inh; Colorimetric interference counterscreen, malachite green absorbance 630 nm;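 also: compounds added after enzyme reaction finished so only phosphate colour detection is probed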
Scp-1 Tm shift – validation of human Scp-1 inhibitors by thermal shift binding. shares compounds with Scp1 inh. Recombinant SCP1, Sypro Orange thermal shift Tm. thermal shift relative to vanadate control, % at 40 µM. 1,500 compounds, 25% hits. AID 540329;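 active = substances whose mean melting-temperature shift, as a percentage of the reference inhibitor's shift, reaches about 5.3%, limit read from the data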
Large screens that a line does not name were inactive (follow-up assays come after a bar, where shown). The list is not random: actives were taken first. Their share in the collection is about 2.1%.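 The calls were made as follows, unless noted: active = inhibition of at least 30% at 20 µM; inactive = the rest.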

O=C1CSC(=S)N1/N=C/c1cc(Br)ccc1O	none (no result: DNMT1 block, SUMO1-SIM PPI, LMPTP block, Scp1 inh, STEP block)
O=C1CCCN1CCCNC(=S)Nc1ccc(Nc2ccccc2)cc1	none
CC(C)(C)Cc1c(-c2ccc(C#N)cc2)nc2c(Cl)cc(C(F)(F)F)cn12	none (no result: Scp1 inh, GRK2 inh)
CCCCn1c(SCC(N)=O)nc2sc3c(c2c1=O)CCC3	none
Cc1ccc[n+](CC(=O)Nc2cc(C(F)(F)F)ccc2N2CCOCC2)c1	Scp1 inh 55 | Scp1 confirm inactive | Scp-1 MG ctr inactive
CC(C)(C)c1ccc2c(c1)OC(C(=O)N/N=C/c1ccc([N+](=O)[O-])o1)CO2 (stereo not given)	Scp1 inh 108 | Scp1 confirm 64 | Scp-1 MG ctr inactive | Scp-1 Tm shift inactive
CN1CCN(S(=O)(=O)c2cccc(C(=O)N(C)CC(=O)Nc3ccc(F)c(F)c3F)c2)CC1	Scp1 inh 94.7 | Scp1 confirm inactive | Scp-1 MG ctr inactive
COc1ccc(C(=O)CC(=O)C(=O)Nc2cc(C)ccc2C)cc1	none
O=c1[nH]nc(CNc2ccc(C(F)(F)F)cc2)c2ccccc12	none
C[n+]1ccccc1/C=C/c1ccc(F)c(F)c1	Scp1 inh 101.8 | Scp1 confirm inactive | Scp-1 MG ctr inactive
COC(=O)c1ccc(CNc2ccc(C(C)=O)cc2)cc1	none (no result: Scp1 inh, GRK2 inh)
O=C(NN=C1c2ccccc2-c2ccccc21)c1ccccn1	Scp1 inh 72.8 | Scp1 confirm inactive | Scp-1 MG ctr inactive
O=C1CCCN1CCCNC(=S)Nc1ccccc1	none | Scp1 confirm inactive | Scp-1 MG ctr inactive
Cn1ccsc1=NC(=O)c1ccc(=O)[nH]c1	Scp1 inh 94 | Scp1 confirm inactive | Scp-1 MG ctr inactive
CCCNC(=O)CN1C(=O)NC(CC)(c2ccc(F)cc2)C1=O (stereo not given)	none
CCc1cccc(NS(=O)(=O)c2ccc3c(c2)NC(=O)CC(=O)N3)c1	none | Scp1 confirm inactive | Scp-1 MG ctr inactive
O=C(CN1C(=O)NC2(CCCCC2)C1=O)Nc1nc2c(F)cc(F)cc2s1	none | Scp1 confirm inactive | Scp-1 MG ctr inactive
O=C(O)c1ccc(Oc2ccc(S(=O)(=O)c3ccc(C(=O)O)c(C(=O)O)c3)cc2)cc1	Scp1 inh 54.3 | Scp1 confirm 40.6 | Scp-1 MG ctr inactive | Scp-1 Tm shift inactive
S=c1[nH]nc(COc2ccccc2)n1-c1ccc(Cl)cc1	Scp1 inh 50.6 (no result: GRK2 inh) | Scp1 confirm inactive | Scp-1 MG ctr inactive
COc1cccc(NC(=O)C2CCCCC2)c1	Scp1 inh 69.6 | Scp1 confirm inactive | Scp-1 MG ctr inactive
Nc1ccc(S(=O)(=O)NCC(=O)OC2CCOC2=O)cc1[N+](=O)[O-] (stereo not given)	Scp1 inh 54.6 | Scp1 confirm inactive | Scp-1 MG ctr inactive
CC(C)c1ccc(OC(=O)c2cccc(S(=O)(=O)N3CCN(C)CC3)c2)cc1	Scp1 inh 96 | Scp1 confirm 86 | Scp-1 MG ctr inactive | Scp-1 Tm shift inactive
C=CCN1C(=O)C(=O)N(CC(=O)NCC(=O)Nc2ccc(F)c(F)c2F)C1=O	none | Scp1 confirm inactive | Scp-1 MG ctr inactive
O=C(Nc1cc([N+](=O)[O-])ccc1O)c1cccc([N+](=O)[O-])c1	none
CC(C)C[C@H]1CN(CCCC[C@H]2CNC(=O)C(=O)N2Cc2ccccc2)C(=O)C(=O)N1CCc1ccc(O)cc1	none (no result: DNMT1 block, Scp1 inh, GRK2 inh, STEP block)
C[C@@H]1CN([C@H](C)CO)C(=O)CCCn2cc(nn2)CO[C@H]1CN(C)C(=O)c1ccccc1	none (no result: Scp1 inh, GRK2 inh)
Cc1cc(NC(=O)c2ccc(C)c([N+](=O)[O-])c2)no1	none
Cc1ccccc1/C=C/c1cccc[n+]1C	Scp1 inh 92.7 | Scp1 confirm inactive | Scp-1 MG ctr inactive
C[C@@H]1CN([C@H](C)CO)C(=O)CCCn2cc(nn2)CO[C@H]1CN(C)C(=O)Nc1ccc2c(c1)OCO2	none (no result: Scp1 inh, GRK2 inh)
CN(C)c1ccc(CNS(=O)(=O)c2csc(C(N)=O)c2)cc1	none | Scp1 confirm inactive | Scp-1 MG ctr inactive
CCc1cccc(C)c1NC(=O)CCCN1C(=O)CN(C)C1=O	none | Scp1 confirm inactive | Scp-1 MG ctr inactive
COC(=O)C1=C(C)N(c2ccc(C)c(C)c2)/C(=C/c2ccco2)C1=O	Scp1 inh 58.9 | Scp1 confirm inactive | Scp-1 MG ctr inactive
O=C(COC(=O)c1ccccc1)Nc1ccc2[nH]c(=O)[nH]c2c1	none
COCCNc1nc(Oc2cccc3ccccc23)c2sccc2n1	none (no result: Scp1 inh, GRK2 inh)
C[C@H]1c2cccc(O)c2C(O)=C2C(=O)C3(O)C(O)=C(C(N)=O)C(=O)[C@@H](N(C)C)[C@@H]3[C@@H](O)[C@@H]21 (stereo not given in full)	none
CN(C)S(=O)(=O)c1ccc(Cl)c(NC(=O)COC(=O)/C=C/c2ccco2)c1	Scp1 inh 69 | Scp1 confirm 46 | Scp-1 MG ctr inactive | Scp-1 Tm shift inactive
CCC1(c2ccc(F)cc2)NC(=O)N(CC(=O)NCC(=O)Nc2cccc(C)c2C)C1=O (stereo not given)	none | Scp1 confirm inactive | Scp-1 MG ctr inactive
COc1ccc(Br)cc1C(=O)N/N=C/c1ccc([N+](=O)[O-])cc1	Scp1 inh 99.4 | Scp1 confirm 33.0 | Scp-1 MG ctr inactive | Scp-1 Tm shift inactive
CCOc1ccc(CNC(=O)CS(=O)(=O)Cc2nc(-c3ccc(OC)cc3)oc2C)cc1	none
C[n+]1cccc(C(=O)N/N=C/c2ccc3c(c2)OCO3)c1	Scp1 inh 50.1 | Scp1 confirm inactive | Scp-1 MG ctr inactive
COc1ccccc1CNC(=O)CN(C)S(=O)(=O)c1ccc2c(c1)n(C)c(=O)c(=O)n2C	none | Scp1 confirm inactive | Scp-1 MG ctr inactive
Cc1ccc(S(=O)(=O)N(C)c2ccc(C(=O)NCc3cccnc3)cc2)cc1	Scp1 inh 79 | Scp1 confirm inactive | Scp-1 MG ctr inactive
COCc1cn(-c2nc3ccccc3s2)nn1	none (no result: DNMT1 block, Scp1 inh, GRK2 inh, STEP block)
CCOc1ccc2nc(NC(=O)C3CCCN(S(=O)(=O)c4cccc5nonc45)C3)sc2c1 (stereo not given)	none
CC(C)Oc1ccc(CNS(=O)(=O)c2csc(C(N)=O)c2)cc1	none | Scp1 confirm inactive | Scp-1 MG ctr inactive
CN(C)CCN1CCN(C2CN(Cc3cn(Cc4ccccc4)nn3)S(=O)(=O)C2)CC1 (stereo not given)	none (no result: DNMT1 block, Scp1 inh, GRK2 inh, STEP block)
CCCCOC(=O)CCN1C(=O)/C(=C2\SC(=S)N(CCC(=O)OCCCC)C2=O)SC1=S	none
C[n+]1ccccc1/C=C/c1c(F)cccc1F	none
CCC(=O)Nc1ccc(NC(=S)NC(=O)/C=C/c2ccccc2)cc1	Scp1 inh 67 | Scp1 confirm inactive | Scp-1 MG ctr inactive

Source: PubChem BioAssay (several laboratories)
